Assay outcomes from PubChem.
PTEN del growth: growth suppression of PTEN-null HCT116, primary screen, cell-based, CellTiter-Glo. HCT116 PTEN-null viability, 60 h; stronger effect = lower value. viability, % at 10 µM. 140,000 compounds, 1.2% hits. AID 827, 2007;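 active = viability at or below a set limit, 4 SD under the median of all tested compounds, cut at about 3.7% in these data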;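 also: PTEN knockout HCT116 line with beta catenin targeted HCT116 as companion control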
Fibroblast inh: antiproliferative effect on LL 47 fibroblasts – human, LL 47 cells, CellTiter-Glo luminescence, primary screen; AID 719, 2007; 85,000 compounds, 1.1% hits; viability, % at 10 µM; LL 47 human lung fibroblast viability, ATP luminescence; stronger effect = lower value;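 active = viability at or below 50% in the single dose screen; inactive = viability above 50%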;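 also: compound exposure lasted 72 h before the ATP readout; 100% = median luminescence of untreated cell-only wells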
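Test system: LL 47 human lung fibroblasts / Quantity: 1,150 cells in each well / Medium: IMEM growth medium with 15% fetal bovine serum / Incubation: 72 h compound exposure at 37 °C after overnight plating / Detection: CellTiter-Glo luminescence measuring cellular ATP / Read-out: % viability versus median cells-only luminescence / Benchmarks: cell-only wells, no compound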
HUVEC inhibit: inhibitors of HUVEC proliferation, primary screen, cell-based, 384-well. CellTiter-Glo luminescence, 72 h; stronger effect = lower value. viability, % at 10 µM (by protocol). 86,000 compounds, 1.1% hits. AID 648, 2007;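 active = viability at or below 30%; inactive = viability above 30%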;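 also: 100% = median luminescence of DMSO-only cell control wells on each plate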
H69AR inhibit: proliferation blockers of H69AR lung cancer cells, primary screen, cell-based, human, 86K library. viability, % at 10 µM. 85,000 compounds, 6% hits. H69AR lung tumor viability, ATP luminescence, 72 h; stronger effect = lower value;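 active = viability at or below 40%; inactive = viability above 40%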;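 also: multidrug resistant small cell line overexpressing MRP-1 efflux transporter; 100% = mean luminescence of untreated control wells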
bCat KO growth: primary screen for growth suppressors in beta-catenin knockout HCT116 cells (colon tumor, human); HCT116 beta-catenin knockout viability, CellTiter-Glo, 60 h; stronger effect = lower value; viability, % at 10 µM; 140,000 compounds, 1.5% hits;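 active = viability at or under a set limit, the compound median less 4 SD, cut at about 6% in these data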;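 also: 0% = Hyamine 1622 control at 20 µM and 100% = untreated cell control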
Starred values were filed as active, the others as inactive; / = no result shown. The entries come from a sample that favours hits as a whole.

SMILES | PTEN del growth | Fibroblast inh | HUVEC inhibit | H69AR inhibit | bCat KO growth
CCC(Oc1ccccc1)C(=O)Nc1ccsc1C(=O)OC (stereo unspecified) | 84 | / | / | / | 75
O=C1C(C=Nc2ccccc2)=C(O)c2ccccc21 | 86 | 102 | 80 | 63 | 91
CCc1ccccc1N1CSC2=C(C#N)C(c3ccccc3F)CC(=O)N2C1 (stereo unspecified) | 86 | 97 | 82 | 29* | 71
COc1ccccc1-c1cc(C(=O)Nc2cc(C)n(Cc3ccc(Cl)cc3)n2)no1 | 88 | 98 | 36 | 5.4* | 90
CSc1nc(SCC(=O)NCc2ccco2)c2c3c(sc2n1)COC(C)(C)C3 | 40 | 62 | 62 | 23* | 31
CCc1ccc2[nH]c(=O)c(CN(Cc3nnnn3C3CCCC3)C3CCCCC3)cc2c1 | 1.6* | / | 71 | 12* | 1.8*
O=C(Nc1ccccc1)c1ccc[nH]1 | 100 | / | / | / | 90
Cc1ccccc1OCCCCCNCCO | 101 | / | / | / | 92
Cc1ccc(-n2c(SCC(=O)Nc3cc(C)on3)nc3c([nH]c4ccccc43)c2=O)cc1 | 60 | 89 | 78 | 17* | 79
CC1CCCC(C)N1C(=O)Cn1cc(/C=C2/C(=O)Nc3ccccc32)c2ccccc21 (stereo unspecified) | 51 | 82 | 76 | 23* | 58
O=c1oc2ccccc2cc1N1CCOCC1 | 103 | / | / | / | 94
CCOC(=O)C1=C(O)/C(=C/c2cn(CC(=O)NCC3CCCO3)c3ccccc23)SC1=Nc1ccc(C)cc1 (stereo unspecified) | / | 27* | 12* | 23* | /
O=C(Nc1ccc2nn(-c3ccccc3)nc2c1)c1ccco1 | 97 | 90 | 91 | 89 | 94
CCc1cc2ccc(C)cc2nc1SCC(=O)N1CCN(C(=O)c2ccco2)CC1 | 78 | 95 | 86 | 36* | 72
CCOC(=O)Cn1c(=O)oc2cc(S(=O)(=O)Nc3cc(OCC)ccc3OCC)ccc21 | 75 | 97 | 100 | 110 | 76
CC1CCN(C2CC(=O)N(c3ccc(Br)cc3Br)C2=O)CC1 (stereo unspecified) | / | 102 | 89 | 81 | /
CCOC(=O)c1sc(NC(=O)CSc2nc3c(cc2C#N)CCCCCC3)c(C#N)c1C | 16 | 77 | 30 | / | 22
Cc1cc(C)c(-n2nnnc2SC(C)C)c(C)c1 | 99 | / | / | / | 94
N#Cc1nc(N2CCCC2)nc(N2CCCC2)n1 | 16 | 77 | 89 | 85 | 11
Cc1cc2oc(=O)cc(COC(=O)c3cccc(N(C)C)c3)c2cc1C | / | 103 | 97 | 78 | /
CCCC(=O)OCCNc1cc(SCc2ccco2)c2nonc2c1[N+](=O)[O-] | 14 | / | / | / | 2.7*
Cc1sc(-c2ccncc2)nc1OC(=O)c1ccccc1 | 95 | 98 | 94 | 96 | 92
Cc1cccc(-c2nnc3n2N=C(c2ccccc2)CS3)c1 | 83 | 91 | 97 | 36* | 102
O=[N+]([O-])c1cnc(N2CCCCC2)c([N+](=O)[O-])c1 | 91 | / | / | / | 88
COc1ccc(Nc2ccc3c(c2)=NC2(CCCCC2)[N+]=3[O-])cc1 | 1.2* | / | / | / | 1.1*
SMILES | PTEN del growth | Fibroblast inh | HUVEC inhibit | H69AR inhibit | bCat KO growth
O=C(CSc1nc(-c2ccco2)cc(C(F)(F)F)n1)Nc1ccc2c(c1)CCC2 | 43 | 60 | 58 | 21* | 50
C=CCc1cccc([C@@H]2[C@@H](C)CC[C@H]3C(=O)N4[C@@H](c5cc(OC)c(OC)c(OC)c5)c5[nH]c6ccccc6c5C[C@H]4C(=O)N23)c1 | 69 | / | / | / | 57
CCCSc1nc(NCc2ccco2)c2c3c(sc2n1)COC(C)(C)C3 | 57 | 102 | 88 | 34* | 62
COc1ccc2cc(/C=C/C(=O)c3ccco3)c(Cl)nc2c1 | 42 | 85 | 73 | 16* | 47
CCC(C(=O)O/N=C(\N)c1ccc(C)cc1)c1ccccc1 (stereo unspecified) | 100 | 93 | 86 | 53 | 100
Cc1sc2cc3c(c(C(=O)c4ccccc4)[n+]2c1C)-c1cccc2cccc-3c12 | 2.1* | / | / | / | 2.2*
CCC(=O)OCCNc1cc(Sc2nc3ccccc3[nH]2)c2nonc2c1[N+](=O)[O-] | 1.5* | / | / | / | 1.7*
CC(C(=O)NCc1ccco1)n1nc(-c2ccccc2)c2cc(Cl)ccc21 (stereo unspecified) | 52 | 82 | 67 | 35* | 48
